Compound activity: PubChem, The Scripps Research Institute Molecular Screening Center
OX1R antag-1 – antagonists of human orexin 1 receptor (OX1R). 330,000 compounds, 1.8% hits. AID 485270. OX1R-expressing cells, FRET antagonist read-out. O43613. inhibition, % at 6.6 µM; in the data active means inhibition mostly above about 38%, no sharp cut-off; inactive means mostly below about 40%
TAAR1 antagonist – antagonists of human TAAR1; Q96RJ0; CHO RD-HGA16 TAAR1, Fluo-8 calcium fluorescence, antagonist; inhibition, % at 3 µM; 360,000 compounds, 1.5% hits;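 active means inhibition above a per-plate cutoff, the mean inhibition of test compounds on that plate plus 3 SD, cut at about 49% in these data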
Target sequence (Q96RJ0 whole entry, looked up): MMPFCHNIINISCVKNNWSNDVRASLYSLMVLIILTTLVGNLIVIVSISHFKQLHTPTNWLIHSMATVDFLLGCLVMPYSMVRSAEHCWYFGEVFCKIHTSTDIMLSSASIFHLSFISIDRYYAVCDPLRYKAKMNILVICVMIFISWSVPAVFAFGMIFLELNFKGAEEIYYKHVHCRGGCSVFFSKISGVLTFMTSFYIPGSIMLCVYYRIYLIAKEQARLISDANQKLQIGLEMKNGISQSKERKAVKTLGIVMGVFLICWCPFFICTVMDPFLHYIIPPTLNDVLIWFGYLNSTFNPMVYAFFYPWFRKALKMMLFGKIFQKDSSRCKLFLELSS
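Test system – hTAAR1-expressing CHO RD-HGA16 cells, Gα16-coupled · Also added – β-PEA at EC80 concentration, post-compound challenge · Compound – 3 µM, single point · Incubation – dye loading 75 min at 37 °C, then 30 min room temperature · Measured by – Fluo-8 intracellular calcium dye fluorescence, real-time kinetic reads · Benchmarks – vehicle and agonist controls · Replicates – singlicate, one well per test compound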
TAAR1 agonist – agonists of human TAAR1; 360,000 compounds, 0.99% hits; activation, % at 3 µM; Q96RJ0; CHO RD-HGA16 TAAR1, Fluo-8 calcium fluorescence; vehicle wells 0%, saturating PEA agonist 100%;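 active means activation above the mean activation of all test compounds in the run plus 3 SD, cut at about 38% in these data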
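Assay system: CHO-derived RD-HGA16 cells with stable Gα16 and human TAAR1; timing: 17-24 h seeding, 75 min 37 °C dye, 30 min RT; read-out: % activation from peak over basal fluorescence ratio, DMSO-to-PEA scaled; measured by: kinetic Fluo-8 calcium fluorescence; benchmarks: low control DMSO, high control PEA (EC100); doses: 3 µM single concentration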
OX1R antag-2 – human HCRTR1 antagonism; O43613; CHO/OX1R cells, Fluo-8 calcium fluorescence, orexin A; inhibition, % at 5 µM; 330,000 compounds, 0.43% hits; AID 434989;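 active means inhibition above its plate's threshold, mean inhibition of all tested compounds on the plate plus 3 SD, cut at about 37% in these data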
CHO parental Ca – signal in parental CHO cells, OX1R antagonist counter-screen; parental CHO-K1, ATP-induced calcium, Fluo-8 fluorescence; AID 463079; 330,000 compounds, 0.63% hits; inhibition, % at 5.6 µM;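 active means inhibition above that plate's mean sample inhibition plus 3 SD, cut at about 26% in these data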
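material = parental CHO cells | also added = ATP as calcium-mobilizing challenge | dosing = single point at 5.6 µM | detection = intracellular calcium via Fluo-8 no-wash fluorescent dye | read-out = % inhibition | benchmarks = low control ATP plus DMSO, high control DMSO only | repeats = one well per compound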
OX1R HTRF conf – OX1R (human) antagonism, HTRF confirmed | OX1R-expressing cells, HTRF antagonist assay | inhibition, % at 6.6 µM | AID 492964 | 1,800 compounds, 49% hits | shares compounds with OX1R antag-1; in the data active means inhibition above about 55%;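 further: CHO cells expressing OX1R stimulated with orexin A at about EC80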
CHO-K1 HTRF – signal in parental CHO-K1 cells, OX1R antagonist counter-screen; shares compounds with OX1R antag-1; HTRF counterscreen; inhibition, % at 6.6 µM; 1,800 compounds, 48% hits; in the data active means inhibition above about 17%
A number is an active result; – = inactive; · = no result shown. Compounds with a hit are over-represented: about 3.9% of the library has one in this group of screens.

SMILES | OX1R antag-1 | TAAR1 antagonist | TAAR1 agonist | OX1R antag-2 | CHO parental Ca | OX1R HTRF conf | CHO-K1 HTRF
Cc1csc(NC(=O)CSCC(=O)O)c1-c1nc2ccccc2s1 | 83 | – | – | – | – | 88 | –
CCCSc1cc(NCCOC(C)=O)c([N+](=O)[O-])c2nonc12 | 82 | – | – | – | – | – | 61
OC(Cc1cccc(Br)c1)c1ncc(-c2cccc(C(F)(F)F)c2)[nH]1 (stereo not given) | · | – | – | · | · | · | ·
O=C(N/N=C/c1ccc(OC(=O)c2ccccc2)cc1)c1cccc(O)c1 | – | – | – | – | – | · | ·
O=C1NC(=S)SC1=Cc1ccc2c(c1)OCO2 | · | – | – | · | · | · | ·
O=C(O)Cc1cn(-c2ccccc2)nc1-c1ccccc1 | – | – | – | – | – | · | ·
COc1ccc(/C=C/c2ccc3ccccc3[n+]2C)cc1OC | 78 | · | · | – | – | 70 | 86
CCCCc1c(-c2ccccc2OC)ncn1Cc1ccccc1F | · | – | – | · | · | · | ·
CCOC(=O)N/N=C\c1ccc([N+](=O)[O-])o1 | 78 | – | – | – | – | – | 79
CCC[n+]1c2ccccc2cc2ccccc21 | 83.6 | – | – | – | – | – | 54.1
S=c1[nH]ncn1/N=C/c1cccs1 | – | – | – | – | – | · | ·
CC1(c2nnc(-c3ccc(F)cc3)o2)CC(c2c(Cl)cccc2Cl)=NO1 (stereo not given) | – | – | – | – | – | · | ·
Cc1ccccc1Nc1cc(C(=O)NCc2ccco2)c2ccccc2n1 | 83.3 | – | – | – | – | – | –
O=S(=O)(c1cccc2nsnc12)N1CCN(c2ncccn2)CC1 | 84 | – | – | – | – | – | 20
CSc1nnc(C(C)(C)C)c(=O)n1/N=C/c1ccccc1 | – | – | – | – | – | · | ·
O=c1c2ccccc2sn1-c1ccc(Cl)cc1 | · | – | – | · | · | · | ·
COc1ccc(Cl)cc1-c1cc(C(=O)Nc2ccc(C(C)(C)C)cc2)[nH]n1 | · | – | – | · | · | · | ·
[O-][n+]1c(/C=C/c2ccccc2)ccc2ccccc21 | · | – | – | · | · | · | ·
c1ccc(CCCNc2ncnc3nc[nH]c23)cc1 | – | – | – | – | – | · | ·
CCOC(=O)c1ccc(CNCc2ccccc2)cc1 | 80 | – | – | – | – | – | –
O=S1(=O)N[C@H](c2ccccc2)COc2cc(Br)ccc21 | · | – | – | · | · | · | ·
CC(C)Oc1ccc(C(=O)Nc2ccc(S(=O)(=O)N3CCN(C)CC3)cc2)cc1 | – | – | – | – | – | · | ·
C=CCNC1=C(Cl)C(=O)c2ccccc2C1=O | 140 | – | – | – | – | 64 | 94
O=C(O)CCCN1C(=O)c2ccc(C(=O)c3cccc([N+](=O)[O-])c3)cc2C1=O | 86 | – | – | – | – | – | 52
CCC(=O)N1CCN(c2nc(-c3ccc(Cl)cc3)cs2)CC1 | – | – | – | – | – | · | ·
SMILES | OX1R antag-1 | TAAR1 antagonist | TAAR1 agonist | OX1R antag-2 | CHO parental Ca | OX1R HTRF conf | CHO-K1 HTRF
CN1CCc2c(sc(NC(=O)c3ccc([N+](=O)[O-])o3)c2C(N)=O)C1 | 90 | – | – | – | – | – | 31
CCOC(=O)C1Nc2ccccc2C2C(O)C(O)CC12 (stereo not given) | 83 | – | – | – | – | – | 20
Nn1cnnc1N/N=C/c1ccccc1C(F)(F)F | – | – | – | – | – | · | ·
O=C(OCC(=O)N1CCCC1)c1cc([N+](=O)[O-])ccc1Cl | 117.7 | – | – | – | – | – | 55.8
COc1ccccc1/C=N/N1C(=O)c2cccc3cccc(c23)C1=O | 97 | – | – | – | – | – | 55
N#Cc1ncc(-c2ccc3c(c2)OCCOCCOCCOCCO3)nc1C#N | 117 | – | – | – | – | 55 | 54
Cn1c(O)c(N=NC(=O)c2ccccc2O)c2ccccc21 | 121 | – | – | – | – | 91 | 29
